Experimental data taken from publication PMC7004521 (Cancer Science, 2019).
Entries after “also recorded” stand apart in the source; their conditions may differ. Where two headings read alike, the source gives them in different places.

What was measured:
[1] = Dose-limiting toxicities, MTD and RP2D determination; assay type: in vivo, human
[2] = system: MET‐dysregulated advanced solid tumors; experiment: Best overall response according to investigator; assay type: in vivo, human
In short: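 Patients with MET-dysregulated advanced solid tumours took oral twice-daily doses in 28-day cycles: 100–600 mg capsules or 400 mg tablets in escalation, and 600 mg capsules or 400 mg tablets in expansion. Tumours were assessed by CT, or by contrast MRI for GBM or when CT was contraindicated. Response was judged by the investigator per RECIST v1.0 (the ORR endpoint is defined per v1.1), or MacDonald criteria for GBM.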

[3] = Plasma pharmacokinetics; assay type: in vivo, human
In short: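 Capsules (100–600 mg bid) or tablets (400 mg bid) were given orally. In escalation, plasma was drawn pre-dose and at 0.5, 1, 2, 4, 6 and 8 h on cycle 1 days 1 and 15, plus pre-dose on C1D2, C1D16, C2D1 and C3D1. In expansion, non-NSCLC patients had the C1D15 profile plus pre-dose samples. Analysis was validated LC-MS/MS (LLOQ 1 ng/mL) with noncompartmental parameters.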

[4] = system: MET‐dependent tumors; details: tolerable doses; animal models incl. NSCLC, HCC, GBM; cited from earlier work
[5] = system: MET; details: biochemical assays; cited from earlier work
[6] = system: MET; details: cellular assays; cited from earlier work
[7] = system: other kinases; details: large panels of biochemical and binding assays; cited from earlier work
[8] = dose‐expansion cohorts, N = 18 evaluable
[9] = escalation 400 mg bid tablet n=5
[10] = expansion RP2D gastric cancer n=9
[11] = expansion RP2D other indications n=18

CNC(=O)c1ccc(-c2cnc3ncc(Cc4ccc5ncccc5c4)n3n2)cc1F [capmatinib]
posterior probability of excessive toxicity (BLRM) ([1]; 600 mg bid dose level, dose‐escalation phase): 20.1% | MTD ([1]; up to 600 mg bid capsules): not reached | Best overall response: Complete response ([2]; all escalations N=38): 0 n (%) | Best overall response: Partial response ([2]; all escalations N=38): 0 n (%) | Best overall response: Progressive disease ([2]; all escalations N=38): 25 (66) n (%) | Best overall response: Unknown ([2]; all escalations N=38): 3 (5) n (%) | Best overall response: Complete response ([2]; all expansions RP2D N=38): 0 n (%) | Best overall response: Partial response ([2]; all expansions RP2D N=38): 0 n (%) | tumor shrinkage ([2]; dose escalation, 450 mg bid capsule, colon cancer and HCC): tumor shrinkage was observed in two patients; also recorded: tumor shrinkage was observed for two patients | patients with best percentage change from baseline in sum of tumor diameters <0 [2, 8]: 7 n | patients with best percentage change from baseline in sum of tumor diameters >0 [2, 8]: 11 n | Best overall response: Complete response ([2]; escalation 100 mg bid n=4): 0 n (%) | Best overall response: Partial response ([2]; escalation 100 mg bid n=4): 0 n (%) | Best overall response: Progressive disease ([2]; escalation 100 mg bid n=4): 2 (50) n (%) | Best overall response: Stable disease ([2]; escalation 100 mg bid n=4): 2 (50) n (%) | Best overall response: Unknown ([2]; escalation 100 mg bid n=4): 0 n (%) | Best overall response: Complete response ([2]; escalation 200 mg bid n=5): 0 n (%) | Best overall response: Partial response ([2]; escalation 200 mg bid n=5): 0 n (%) | Best overall response: Progressive disease ([2]; escalation 200 mg bid n=5): 4 (80) n (%) | Best overall response: Stable disease ([2]; escalation 200 mg bid n=5): 1 (20) n (%) | Best overall response: Unknown ([2]; escalation 200 mg bid n=5): 0 n (%) | Best overall response: Complete response ([2]; escalation 250 mg bid n=4): 0 n (%) | Best overall response: Partial response ([2]; escalation 250 mg bid n=4): 0 n (%) | Best overall response: Stable disease ([2]; escalation 250 mg bid n=4): 1 (25) n (%) | Best overall response: Unknown ([2]; escalation 250 mg bid n=4): 1 (25) n (%) | Best overall response: Complete response ([2]; escalation 350 mg bid n=3): 0 n (%) | Best overall response: Partial response ([2]; escalation 350 mg bid n=3): 0 n (%) | Best overall response: Progressive disease ([2]; escalation 350 mg bid n=3): 2 (67) n (%) | Best overall response: Stable disease ([2]; escalation 350 mg bid n=3): 1 (33) n (%) | Best overall response: Unknown ([2]; escalation 350 mg bid n=3): 0 n (%) | Best overall response: Complete response [2, 9]: 0 n (%) | Best overall response: Partial response [2, 9]: 0 n (%) | Best overall response: Progressive disease [2, 9]: 3 (60) n (%) | Best overall response: Stable disease [2, 9]: 2 (40) n (%) | Best overall response: Unknown [2, 9]: 0 n (%) | Best overall response: Complete response ([2]; escalation 450 mg bid n=9): 0 n (%) | Best overall response: Partial response ([2]; escalation 450 mg bid n=9): 0 n (%) | Best overall response: Progressive disease ([2]; escalation 450 mg bid n=9): 6 (67) n (%) | Best overall response: Stable disease ([2]; escalation 450 mg bid n=9): 2 (22) n (%) | Best overall response: Unknown ([2]; escalation 450 mg bid n=9): 1 (11) n (%) | Best overall response: Complete response ([2]; escalation 600 mg bid n=8): 0 n (%) | Best overall response: Partial response ([2]; escalation 600 mg bid n=8): 0 n (%) | Best overall response: Progressive disease ([2]; escalation 600 mg bid n=8): 6 (75) n (%) | Best overall response: Stable disease ([2]; escalation 600 mg bid n=8): 1 (13) n (%) | Best overall response: Unknown ([2]; escalation 600 mg bid n=8): 1 (13) n (%) | Best overall response: Complete response ([2]; expansion RP2D HCC n=11): 0 n (%) | Best overall response: Partial response ([2]; expansion RP2D HCC n=11): 0 n (%) | Best overall response: Progressive disease ([2]; expansion RP2D HCC n=11): 1 (9.1) n (%) | Best overall response: Stable disease ([2]; expansion RP2D HCC n=11): 5 (46) n (%) | Best overall response: Unknown ([2]; expansion RP2D HCC n=11): 5 (46) n (%) | Best overall response: Complete response [2, 10]: 0 n (%) | Best overall response: Partial response [2, 10]: 0 n (%) | Best overall response: Progressive disease [2, 10]: 3 (33) n (%) | Best overall response: Stable disease [2, 10]: 2 (22) n (%) | Best overall response: Unknown [2, 10]: 4 (44) n (%) | Best overall response: Complete response [2, 11]: 0 n (%) | Best overall response: Partial response [2, 11]: 0 n (%) | Best overall response: Progressive disease [2, 11]: 9 (50) n (%) | Best overall response: Stable disease [2, 11]: 5 (28) n (%) | Best overall response: Unknown [2, 11]: 4 (22) n (%) | stable disease ([2]; expansion, other advanced solid tumor types, five of 18 patients): 28% | tumor reduction in patients with GCN ≥6 ([2]; expansion, two other solid tumor patients): substantial tumor reduction | drug accumulation following multiple doses ([3]; 400 mg bid tablets): Limited drug accumulation | Racc (accumulation ratio), Mean (SD) ([3]; Cycle 1 Day 15, 100 mg bid n=3): 1.54 (0.786) | Racc (accumulation ratio), Mean (SD) ([3]; Cycle 1 Day 15, 200 mg bid n=5): 1.36 (0.869) | Racc (accumulation ratio), Mean (SD) ([3]; Cycle 1 Day 15, 250 mg bid n=3): 1.08 (0.443) | Racc (accumulation ratio), Mean (SD) ([3]; Cycle 1 Day 15, 350 mg bid n=3): 1.38 (0.614) | Racc (accumulation ratio), Mean (SD) ([3]; Cycle 1 Day 15, 400 mg bid tablet n=5): 1.09 (0.408) | Racc (accumulation ratio), Mean (SD) ([3]; Cycle 1 Day 15, 450 mg bid n=5): 2.36 (1.75) | Racc (accumulation ratio), Mean (SD) ([3]; Cycle 1 Day 15, 600 mg bid n=15): 2.07 (0.848) | drug accumulation ratio following multiple doses ([3]; capsules): one‐ to twofold | drug accumulation following multiple doses ([3]; capsules 450 and 600 mg bid): ca. twofold | dose proportionality of steady‐state AUCtau and Cmax ([3]; capsules, 100 to 600 mg bid): generally dose proportional | mean exposure, tablet 400 mg bid versus capsules 600 mg bid ([3]; steady state): comparable mean exposure | Cmax, Mean (SD) ([3]; steady state, Cycle 1 Day 15, 200 mg bid n=5): 2500 (856) ng/mL | Tmax, Median ([3]; steady state, Cycle 1 Day 15, 250 mg bid n=3): 1.00 h | Tmax, Median ([3]; steady state, Cycle 1 Day 15, 400 mg bid tablet n=8): 2.02 h | effect on MET‐dependent tumors [4]: regression of MET‐dependent tumors | IC50 [5]: 0.13 nM | IC50 [6]: ~1 nM | selectivity versus other kinases [7]: highly selective versus other kinases
